Active and inactive are the calls of the source. The rule behind the calls is not given here.
Assays:
Hep 3B2 [1] = test: Induction of erythropoietin gene expression in human Hep3B cells assessed as concentration resulting in maximum fold induction by luciferase reporter assay relative to control; assay type: functional
Summary of the method: (§1)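 Hep3B epo-3 cells carrying an EPO-luciferase reporter; compounds tested at 0.1 to 30 µM, in triplicate in at least three experiments. Read-out is the ratio of light units with compound to a 0.5% DMSO vehicle control. TIR5x is the concentration giving fivefold induction; TIRmax is the minimum concentration giving maximum-fold induction. 10 µM CoCl2 served as positive control.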

Hep 3B2 [2] = test: Induction of erythropoietin gene expression in human Hep3B cells assessed as concentration resulting in five fold induction by luciferase reporter assay relative to control; assay type: functional; summary of the method: as §1
[3] = Cytotoxicity against human Hep3B cells after 48 hrs by MTT assay; assay type: functional, Hep 3B2
Summary of the method: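 Hep3B epo-3 cells, 48 h exposure, standard MTT assay; value is concentration giving 90% inhibition (IC90).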

Hep 3B2 [4] = test: Induction of erythropoietin protein expression in human Hep3B cells assessed per ml of protein at 10 uM by ELISA relative to control; assay type: functional
Summary of the method: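 Hep3B epo-3 cells incubated 24 h with compound at a single 10 µM; native EPO secreted into culture measured by human EPO ELISA kit, in mU/mL culture, against a 0.5% DMSO vehicle control; 10 µM CoCl2 as positive control.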

SMILES | Activity (Hep 3B2 [1]) | Activity (Hep 3B2 [2]) | IC90 [3] | Activity (Hep 3B2 [4])
Cc1cc(C2CCCCC2)n(O)c(=O)c1.NCCO [CICLOPIROX OLAMINE] | 15 µM | 3 µM | > 20 µM | 99 mU/mL
C=C[C@]1(C)C[C@H](C)C[C@H](C)[C@H]1c1c(O)ccn(O)c1=O | 0.7 µM | 0.3 µM | > 20 µM | 120 mU/mL
C=C[C@]1(C)C[C@H](C)C[C@H](C)[C@H]1c1c(OC)ccn(OC)c1=O | inactive | inactive |  | 

Reference: ChEMBL document CHEMBL1157279, “8-methyl-pyridoxatin: A novel N-hydroxy pyridone from fungus OS-F61800 that induces erythropoietin in human cells” (1999)
